# Results as given in paper PMC5299621 (The Journal of General Physiology, 2017).
# What was measured:
# [1] = target: T1, hTRPM2 G1389A mutant (Homo sapiens, UniProt O94759, G1389A); experiment: Whole-cell recording of H2O2-induced TRPM2 currents, G1389A mutant; type: cell-based; settings: extracellular H2O2, 10 mM / 30 mM
# Summary of the method: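 Whole-cell recording at RT was done on transiently transfected HEK293 cells, alongside untransfected and WT-expressing cells. Pipette: 147 mM NaCl, 0.05 mM EGTA, 1 mM MgCl2, 10 mM HEPES, pH 7.3. Cells were held at 0 mV with a 500-ms ramp from −100 to 100 mV every 5 s. At least six cells per condition.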
# [2] = target: T1, hTRPM2 G1389A mutant; experiment: Whole-cell recording of calcium-induced TRPM2 currents, G1389A mutant; type: cell-based; settings: 50 mM calcium, intracellular solution
# Summary of the method: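 Transiently transfected HEK293 cells were compared with untransfected and WT-expressing cells by whole-cell recording at RT. Cells were held at 0 mV with a 500-ms ramp from −100 to 100 mV every 5 s. At least six cells per condition.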
# [3] = target: hTRPM2 WT channel (Homo sapiens, UniProt O94759); experiment: Whole-cell recording of ADPR-induced currents, HEK293 cells expressing WT hTRPM2; type: cell-based
# [4] = test system: TRPM2 E1409K mutation; settings: ref Perraud et al., 2005, Tóth et al., 2014; cited from earlier work
# [5] = target: hTRPM2 S1391A mutant (Homo sapiens, UniProt O94759, S1391A); experiment: Whole-cell ADPR-induced currents, HEK293, S1391A mutant; type: cell-based
# [6] = target: hTRPM2 L1379S mutant (Homo sapiens, UniProt O94759, L1379S); experiment: Whole-cell ADPR-induced currents, HEK293, L1379S mutant; type: cell-based
# [7] = target: hTRPM2 E1409Q mutant (Homo sapiens, UniProt O94759, E1409Q); experiment: Whole-cell ADPR-induced currents, HEK293, E1409Q mutant; type: cell-based
# [8] = target: hTRPM2 D1287A mutant (Homo sapiens, UniProt O94759, D1287A); experiment: Whole-cell ADPR-induced currents, HEK293, D1287A mutant; type: cell-based; settings: ADPR 100 µM (Fig. 8)
# Summary of the method: (§1)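 HEK293 cells were cotransfected with 50 ng EGFP plus 1 µg WT or mutant hTRPM2 plasmid and recorded 24–36 h later, choosing cells of similar fluorescence and size. Recording was whole-cell at RT. […] Cells were held at 0 mV with a 500-ms ramp from −100 to 100 mV every 5 s. Currents were normalized to same-day mean maximal WT current. EC50 came from Hill fits. At least five cells per condition.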
# [9] = target: hTRPM2 T1347I mutant (Homo sapiens, UniProt O94759, T1347I); experiment: Whole-cell ADPR-induced currents, HEK293, T1347I mutant; type: cell-based; settings: T1347I (Fig. 5 C)
# Summary of the method: as §1
# [10] = target: hTRPM2 Y1349F mutant (Homo sapiens, UniProt O94759, Y1349F); experiment: Whole-cell ADPR-induced currents, HEK293, Y1349F mutant; type: cell-based; settings: Y1349F (Fig. 6 B)
# Summary of the method: as §1
# [11] = target: hTRPM2 T1347F mutant (Homo sapiens, UniProt O94759, T1347F); experiment: Whole-cell ADPR-induced currents, HEK293, T1347F mutant; type: cell-based
# [12] = target: hTRPM2 H1346W mutant (Homo sapiens, UniProt O94759, H1346W); experiment: Whole-cell ADPR-induced currents, HEK293, H1346W mutant; type: cell-based
# [13] = target: hTRPM2 H1346F mutant (Homo sapiens, UniProt O94759, H1346F); experiment: Whole-cell ADPR-induced currents, HEK293, H1346F mutant; type: cell-based; settings: H1346F (Fig. 5 B)
# Summary of the method: as §1
# [14] = target: hTRPM2 E1409A mutant (Homo sapiens, UniProt O94759, E1409A); experiment: Whole-cell ADPR-induced currents, HEK293, E1409A mutant; type: cell-based
# [15] = target: hTRPM2 R1433Q mutant (Homo sapiens, UniProt O94759, R1433Q); experiment: Whole-cell ADPR-induced currents, HEK293, R1433Q mutant; type: cell-based; settings: R1433Q (Fig. 5 E)
# Summary of the method: as §1
# [16] = target: hTRPM2 R1433L mutant (Homo sapiens, UniProt O94759, R1433L); experiment: Whole-cell ADPR-induced currents, HEK293, R1433L mutant; type: cell-based; settings: R1433L (Fig. 5 E)
# Summary of the method: as §1
# [17] = target: hTRPM2 L1484A mutant (Homo sapiens, UniProt O94759, L1484A); experiment: Whole-cell ADPR-induced currents, HEK293, L1484A mutant; type: cell-based; settings: 3 µM and 100 µM ADPR (Fig. 3 C)
# Summary of the method: as §1
# [18] = target: T1, hTRPM2 G1389A mutant; experiment: Whole-cell ADPR-induced currents, HEK293, G1389A mutant; type: cell-based; settings: 3 µM and 100 µM ADPR (Fig. 3 C)
# Summary of the method: as §1
# [19] = target: hTRPM2 S1340A mutant (Homo sapiens, UniProt O94759, S1340A); experiment: Whole-cell ADPR-induced currents, HEK293, S1340A mutant; type: cell-based; settings: ADPR 100 µM (Fig. 8)
# Summary of the method: as §1
# [20] = target: hTRPM2 Y1349S mutant (Homo sapiens, UniProt O94759, Y1349S); experiment: Whole-cell ADPR-induced currents, HEK293, Y1349S mutant; type: cell-based; settings: Y1349S (Fig. 6 B)
# Summary of the method: as §1
# [21] = target: hTRPM2 T1347Y mutant (Homo sapiens, UniProt O94759, T1347Y); experiment: Whole-cell ADPR-induced currents, HEK293, T1347Y mutant; type: cell-based
# Sequence of hTRPM2 T1347Y mutant (O94759 whole entry T1347Y): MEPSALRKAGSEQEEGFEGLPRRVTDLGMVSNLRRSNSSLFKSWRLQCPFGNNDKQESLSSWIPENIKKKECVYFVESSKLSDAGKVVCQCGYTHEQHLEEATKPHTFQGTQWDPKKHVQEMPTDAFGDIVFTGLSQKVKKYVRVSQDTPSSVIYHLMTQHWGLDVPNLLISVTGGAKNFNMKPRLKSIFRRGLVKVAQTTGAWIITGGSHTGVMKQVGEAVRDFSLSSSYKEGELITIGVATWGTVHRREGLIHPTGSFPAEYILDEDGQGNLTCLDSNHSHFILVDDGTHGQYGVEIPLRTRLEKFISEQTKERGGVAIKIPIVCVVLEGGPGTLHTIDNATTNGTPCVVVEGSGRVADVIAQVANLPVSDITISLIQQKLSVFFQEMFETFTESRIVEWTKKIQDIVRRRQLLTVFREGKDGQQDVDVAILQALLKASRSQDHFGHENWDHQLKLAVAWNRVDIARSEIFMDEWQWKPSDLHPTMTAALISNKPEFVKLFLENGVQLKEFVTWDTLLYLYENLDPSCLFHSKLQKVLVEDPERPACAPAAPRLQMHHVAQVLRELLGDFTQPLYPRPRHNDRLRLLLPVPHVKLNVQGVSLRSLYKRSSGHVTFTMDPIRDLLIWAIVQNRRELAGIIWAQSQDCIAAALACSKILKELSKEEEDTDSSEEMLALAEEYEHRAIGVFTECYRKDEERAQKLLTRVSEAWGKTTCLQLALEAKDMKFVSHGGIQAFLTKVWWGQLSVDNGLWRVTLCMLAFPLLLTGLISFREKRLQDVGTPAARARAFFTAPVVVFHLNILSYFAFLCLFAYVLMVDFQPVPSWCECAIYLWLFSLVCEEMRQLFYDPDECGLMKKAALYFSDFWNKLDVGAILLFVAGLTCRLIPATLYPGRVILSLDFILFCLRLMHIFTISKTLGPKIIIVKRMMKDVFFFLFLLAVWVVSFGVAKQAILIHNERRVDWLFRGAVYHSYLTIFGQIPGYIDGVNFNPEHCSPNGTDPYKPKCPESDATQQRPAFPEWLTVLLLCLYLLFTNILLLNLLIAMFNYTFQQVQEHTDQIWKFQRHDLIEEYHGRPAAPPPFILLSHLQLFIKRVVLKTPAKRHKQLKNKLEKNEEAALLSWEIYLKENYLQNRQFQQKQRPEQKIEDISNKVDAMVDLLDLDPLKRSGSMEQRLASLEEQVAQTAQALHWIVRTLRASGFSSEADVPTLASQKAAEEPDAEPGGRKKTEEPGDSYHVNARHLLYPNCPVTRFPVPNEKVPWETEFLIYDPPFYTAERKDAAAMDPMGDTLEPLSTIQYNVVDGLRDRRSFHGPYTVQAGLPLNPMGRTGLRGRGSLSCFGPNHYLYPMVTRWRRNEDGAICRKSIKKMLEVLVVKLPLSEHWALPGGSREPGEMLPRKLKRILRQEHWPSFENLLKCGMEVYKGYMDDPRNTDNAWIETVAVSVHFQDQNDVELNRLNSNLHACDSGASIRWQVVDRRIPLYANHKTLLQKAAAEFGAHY
# T1 sequence (O94759 whole entry G1389A): as the sequence (O94759 whole entry T1347Y) above, with Y1347T, G1389A counted along it
# Sequence of hTRPM2 L1379S mutant (O94759 whole entry L1379S): as the sequence (O94759 whole entry T1347Y) above, with Y1347T, L1379S counted along it
# Sequence of hTRPM2 Y1349S mutant (O94759 whole entry Y1349S): as the sequence (O94759 whole entry T1347Y) above, with Y1347T, Y1349S counted along it
# Sequence of hTRPM2 T1347F mutant (O94759 whole entry T1347F): as the sequence (O94759 whole entry T1347Y) above, with Y1347F counted along it
# Sequence of hTRPM2 E1409A mutant (O94759 whole entry E1409A): as the sequence (O94759 whole entry T1347Y) above, with Y1347T, E1409A counted along it
# Sequence of hTRPM2 Y1349F mutant (O94759 whole entry Y1349F): as the sequence (O94759 whole entry T1347Y) above, with Y1347T, Y1349F counted along it
# Sequence of hTRPM2 D1287A mutant (O94759 whole entry D1287A): as the sequence (O94759 whole entry T1347Y) above, with D1287A, Y1347T counted along it
# Sequence of hTRPM2 H1346F mutant (O94759 whole entry H1346F): as the sequence (O94759 whole entry T1347Y) above, with H1346F, Y1347T counted along it
# Sequence of hTRPM2 E1409Q mutant (O94759 whole entry E1409Q): as the sequence (O94759 whole entry T1347Y) above, with Y1347T, E1409Q counted along it
# Sequence of hTRPM2 H1346W mutant (O94759 whole entry H1346W): as the sequence (O94759 whole entry T1347Y) above, with H1346W, Y1347T counted along it
# Sequence of hTRPM2 T1347I mutant (O94759 whole entry T1347I): as the sequence (O94759 whole entry T1347Y) above, with Y1347I counted along it
# Sequence of hTRPM2 R1433L mutant (O94759 whole entry R1433L): as the sequence (O94759 whole entry T1347Y) above, with Y1347T, R1433L counted along it
# Sequence of hTRPM2 WT channel (O94759 whole entry): as the sequence (O94759 whole entry T1347Y) above, with Y1347T counted along it
# Sequence of hTRPM2 L1484A mutant (O94759 whole entry L1484A): as the sequence (O94759 whole entry T1347Y) above, with Y1347T, L1484A counted along it
# Sequence of hTRPM2 S1340A mutant (O94759 whole entry S1340A): as the sequence (O94759 whole entry T1347Y) above, with S1340A, Y1347T counted along it
# Sequence of hTRPM2 S1391A mutant (O94759 whole entry S1391A): as the sequence (O94759 whole entry T1347Y) above, with Y1347T, S1391A counted along it
# Sequence of hTRPM2 R1433Q mutant (O94759 whole entry R1433Q): as the sequence (O94759 whole entry T1347Y) above, with Y1347T, R1433Q counted along it
compound,measurement,setting,value
OO [H2O2],H2O2-induced current,[1],failed to induce a current
[Ca+2] [calcium],Channel activation by calcium,[2],readily activated
adenosine diphosphate ribose [ADPR],Hill slope,[3],2.6
same,Impact of mutation on ADPR binding to the NUDT9-H domain,[4],little impact
same,Hill slope,[5],2.7
same,Hill slope,[6],1.0
same,Hill slope,[7],1.6
same,Activity induced by ADPR,[8],normal activity
same,Channel sensitivity to ADPR,[9],completely lost sensitivity
same,Channel activation by ADPR,[10],did not significantly alter channel activation
same,Hill slope,[11],1.2
same,Hill slope,[12],2.0
same,Channel sensitivity to ADPR,[13],completely insensitive
same,Hill slope,[14],1.5
same,Response to ADPR,[15],no response
same,Response to ADPR,[16],no response
same,Channel function with ADPR,[17],lack of channel function
same,Channel activation by ADPR,[18],failed to be activated
same,Activity induced by ADPR,[19],normal activity
same,Channel activation by ADPR,[20],neither Y1349A nor Y1349S mutant could be activated
same,Hill slope,[21],1.3
